Reference: ChEMBL document CHEMBL4229344 (Eur J Med Chem, 2018)

What was measured:
[1] = molecular target: Tyrosine-protein kinase JAK2 (Homo sapiens) (UniProt O60674); assay: Binding affinity to wild-type human partial length JAK2 JH1 catalytic domain (A829 to G1132 residues) expressed in mammalian expression system assessed as residual binding level at 1 uM by Kinomescan method relative to control
[2] = MRT (0 to t) in Sprague-Dawley rat at 1 mg/kg, iv; type: ADME, organism-based; conditions: in vivo
[3] = molecular target: Ephrin type-A receptor 4 (Homo sapiens) (UniProt P54764); assay: Binding affinity to wild-type human partial length EPHA4 (T601 to R897 residues) expressed in bacterial expression system assessed as residual binding level at 1 uM by Kinomescan method relative to control
Sequence of Ephrin type-A receptor 4 (Homo sapiens) (P54764 whole entry, the tested form may be a part): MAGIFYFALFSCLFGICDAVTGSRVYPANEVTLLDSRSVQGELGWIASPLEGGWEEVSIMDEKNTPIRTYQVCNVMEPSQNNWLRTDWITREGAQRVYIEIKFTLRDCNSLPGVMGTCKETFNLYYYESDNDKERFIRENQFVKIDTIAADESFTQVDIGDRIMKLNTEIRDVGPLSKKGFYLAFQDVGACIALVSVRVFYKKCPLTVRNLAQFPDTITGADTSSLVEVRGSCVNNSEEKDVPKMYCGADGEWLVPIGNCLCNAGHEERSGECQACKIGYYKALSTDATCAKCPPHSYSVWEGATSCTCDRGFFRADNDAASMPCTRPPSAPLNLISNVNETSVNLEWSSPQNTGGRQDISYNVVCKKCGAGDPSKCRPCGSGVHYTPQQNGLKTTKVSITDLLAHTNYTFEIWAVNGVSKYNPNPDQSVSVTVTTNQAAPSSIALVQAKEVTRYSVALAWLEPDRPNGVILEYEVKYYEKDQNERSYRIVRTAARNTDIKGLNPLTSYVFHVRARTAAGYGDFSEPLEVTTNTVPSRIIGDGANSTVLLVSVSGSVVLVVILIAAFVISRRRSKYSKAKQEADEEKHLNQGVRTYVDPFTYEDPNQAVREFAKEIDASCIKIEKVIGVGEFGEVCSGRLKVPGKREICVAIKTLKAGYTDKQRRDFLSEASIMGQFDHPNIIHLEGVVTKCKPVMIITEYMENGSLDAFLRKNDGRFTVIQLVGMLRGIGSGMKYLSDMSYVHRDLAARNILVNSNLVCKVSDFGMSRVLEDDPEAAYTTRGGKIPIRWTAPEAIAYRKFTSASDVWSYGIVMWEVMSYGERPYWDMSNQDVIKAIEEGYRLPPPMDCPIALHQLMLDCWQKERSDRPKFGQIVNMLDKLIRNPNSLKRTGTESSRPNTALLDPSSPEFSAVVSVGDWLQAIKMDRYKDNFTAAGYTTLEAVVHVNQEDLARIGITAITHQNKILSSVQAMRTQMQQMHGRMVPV
How it was run: (§1)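 Kinome-wide competition binding screen against a panel of 468 purified kinases/mutants, with the test compound at a single concentration of 1 μM. Read-out is the relative binding activity of each kinase in the presence of compound.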

[4] = molecular target: Cyclin-dependent kinase 15 (Homo sapiens) (UniProt Q96Q40); assay: Binding affinity to wild-type human full length PFTAIRE2 (M1 to W384 residues) expressed in bacterial expression system assessed as residual binding level at 1 uM by Kinomescan method relative to control
Sequence of Cyclin-dependent kinase 15 (Homo sapiens) (Q96Q40 whole entry, the tested form may be a part): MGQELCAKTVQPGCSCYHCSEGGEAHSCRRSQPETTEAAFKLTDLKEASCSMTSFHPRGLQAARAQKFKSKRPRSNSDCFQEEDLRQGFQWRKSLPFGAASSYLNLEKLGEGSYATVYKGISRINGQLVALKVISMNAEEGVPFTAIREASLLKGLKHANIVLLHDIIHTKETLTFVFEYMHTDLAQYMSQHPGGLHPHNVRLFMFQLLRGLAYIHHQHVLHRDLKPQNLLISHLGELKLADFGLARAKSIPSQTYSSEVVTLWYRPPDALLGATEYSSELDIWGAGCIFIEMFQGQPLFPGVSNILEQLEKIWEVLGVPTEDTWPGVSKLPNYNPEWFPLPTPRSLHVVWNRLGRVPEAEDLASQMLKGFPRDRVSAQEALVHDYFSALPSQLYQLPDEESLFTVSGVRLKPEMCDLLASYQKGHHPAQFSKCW
How it was run: (§2)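 KINOMEscan competition binding against 468 purified kinases/mutants, test compound at 1 µM; residual binding relative to control.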

[5] = molecular target: Serine/threonine-protein kinase Sgk3 (Homo sapiens) (UniProt Q96BR1); assay: Binding affinity to wild-type human partial length SGK3 (M119 to L496 residues) expressed in mammalian expression system assessed as residual binding level at 1 uM by Kinomescan method relative to control
How it was run: (§3)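 KINOMEscan competition binding against a panel of 468 purified kinases/mutants, compound tested at 1 μM; readout is relative binding activity versus control.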

[6] = molecular target: Serine/threonine-protein kinase haspin (Homo sapiens) (UniProt Q8TF76); assay: Binding affinity to wild-type human partial length HASPIN (I452 to K798 residues) expressed in mammalian expression system assessed as residual binding level at 1 uM by Kinomescan method relative to control; how it was run: as §1
[7] = molecular target: Serine/threonine-protein kinase 38 (Homo sapiens) (UniProt Q15208); assay: Binding affinity to wild-type human partial length NDR1 (N33 to E449 residues) expressed in mammalian expression system assessed as residual binding level at 1 uM by Kinomescan method relative to control
[8] = molecular target: Microtubule-associated serine/threonine-protein kinase 1 (Homo sapiens) (UniProt Q9Y2H9); assay: Binding affinity to wild-type human partial length MAST1 (S346 to V730 residues) expressed in mammalian expression system assessed as residual binding level at 1 uM by Kinomescan method relative to control
[9] = molecular target: Ephrin type-A receptor 6 (Homo sapiens) (UniProt Q9UF33); assay: Binding affinity to wild-type human partial length EPHA6 (Y700 to E1046 residues) expressed in bacterial expression system assessed as residual binding level at 1 uM by Kinomescan method relative to control; how it was run: as §1
[10] = molecular target: Serine/threonine-protein kinase PAK 1 (Homo sapiens) (UniProt Q13153); assay: Binding affinity to wild-type human partial length PAK1 (S149 to H545 residues) expressed in bacterial expression system assessed as residual binding level at 1 uM by Kinomescan method relative to control
[11] = molecular target: cAMP-dependent protein kinase catalytic subunit PRKX (Homo sapiens) (UniProt P51817); assay: Binding affinity to wild-type human partial length PRKX (M1 to F358 residues) expressed in bacterial expression system assessed as residual binding level at 1 uM by Kinomescan method relative to control; how it was run: as §3
Sequence of cAMP-dependent protein kinase catalytic subunit PRKX (Homo sapiens) (P51817 whole entry, the tested form may be a part): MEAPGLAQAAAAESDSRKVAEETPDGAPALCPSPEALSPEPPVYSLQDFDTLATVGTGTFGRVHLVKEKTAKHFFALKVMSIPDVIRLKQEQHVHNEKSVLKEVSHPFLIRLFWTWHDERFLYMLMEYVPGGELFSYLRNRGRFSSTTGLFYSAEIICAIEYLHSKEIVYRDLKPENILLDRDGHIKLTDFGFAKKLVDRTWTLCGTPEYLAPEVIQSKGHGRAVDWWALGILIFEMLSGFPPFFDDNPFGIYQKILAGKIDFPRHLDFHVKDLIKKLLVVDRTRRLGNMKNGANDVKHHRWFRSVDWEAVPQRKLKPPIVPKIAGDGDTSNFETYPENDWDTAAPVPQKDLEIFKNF

[12] = molecular target: Dual specificity testis-specific protein kinase 1 (Homo sapiens) (UniProt Q15569); assay: Binding affinity to wild-type human full length TESK1 (R37 to S626 residues) expressed in bacterial expression system assessed as residual binding level at 1 uM by Kinomescan method relative to control
Sequence of Dual specificity testis-specific protein kinase 1 (Homo sapiens) (Q15569 whole entry, looked up, the tested form may be a part): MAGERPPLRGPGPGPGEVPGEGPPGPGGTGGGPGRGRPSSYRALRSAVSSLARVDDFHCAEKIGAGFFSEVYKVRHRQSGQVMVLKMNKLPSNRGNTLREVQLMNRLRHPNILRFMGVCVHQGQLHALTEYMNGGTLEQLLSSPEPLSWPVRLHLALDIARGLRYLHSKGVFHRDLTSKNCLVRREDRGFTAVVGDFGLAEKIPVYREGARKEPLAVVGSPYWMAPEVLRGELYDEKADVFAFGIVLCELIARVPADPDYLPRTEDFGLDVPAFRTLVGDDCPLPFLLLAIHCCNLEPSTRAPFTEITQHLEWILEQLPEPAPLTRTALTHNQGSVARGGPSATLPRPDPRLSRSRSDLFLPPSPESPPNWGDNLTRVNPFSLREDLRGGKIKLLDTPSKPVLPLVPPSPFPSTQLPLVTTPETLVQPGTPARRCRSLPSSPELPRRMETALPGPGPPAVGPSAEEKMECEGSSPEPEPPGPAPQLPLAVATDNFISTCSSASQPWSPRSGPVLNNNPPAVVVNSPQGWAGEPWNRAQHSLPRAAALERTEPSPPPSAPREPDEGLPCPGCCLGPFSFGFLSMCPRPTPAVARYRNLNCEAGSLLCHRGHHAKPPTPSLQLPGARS
How it was run: (§4)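 Single-concentration KINOMEscan (DiscoverX) binding screen at 1 μM against a panel of 468 purified kinases and mutants. The read-out is binding relative to control.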

[13] = molecular target: ALK tyrosine kinase receptor (Homo sapiens) (UniProt Q9UM73); assay: Binding affinity to wild-type human partial length ALK (I1088 to E1409 residues) expressed in mammalian expression system assessed as residual binding level at 1 uM by Kinomescan method relative to control; how it was run: as §4
Sequence of ALK tyrosine kinase receptor (Homo sapiens) (Q9UM73 19-1620 limits assumed): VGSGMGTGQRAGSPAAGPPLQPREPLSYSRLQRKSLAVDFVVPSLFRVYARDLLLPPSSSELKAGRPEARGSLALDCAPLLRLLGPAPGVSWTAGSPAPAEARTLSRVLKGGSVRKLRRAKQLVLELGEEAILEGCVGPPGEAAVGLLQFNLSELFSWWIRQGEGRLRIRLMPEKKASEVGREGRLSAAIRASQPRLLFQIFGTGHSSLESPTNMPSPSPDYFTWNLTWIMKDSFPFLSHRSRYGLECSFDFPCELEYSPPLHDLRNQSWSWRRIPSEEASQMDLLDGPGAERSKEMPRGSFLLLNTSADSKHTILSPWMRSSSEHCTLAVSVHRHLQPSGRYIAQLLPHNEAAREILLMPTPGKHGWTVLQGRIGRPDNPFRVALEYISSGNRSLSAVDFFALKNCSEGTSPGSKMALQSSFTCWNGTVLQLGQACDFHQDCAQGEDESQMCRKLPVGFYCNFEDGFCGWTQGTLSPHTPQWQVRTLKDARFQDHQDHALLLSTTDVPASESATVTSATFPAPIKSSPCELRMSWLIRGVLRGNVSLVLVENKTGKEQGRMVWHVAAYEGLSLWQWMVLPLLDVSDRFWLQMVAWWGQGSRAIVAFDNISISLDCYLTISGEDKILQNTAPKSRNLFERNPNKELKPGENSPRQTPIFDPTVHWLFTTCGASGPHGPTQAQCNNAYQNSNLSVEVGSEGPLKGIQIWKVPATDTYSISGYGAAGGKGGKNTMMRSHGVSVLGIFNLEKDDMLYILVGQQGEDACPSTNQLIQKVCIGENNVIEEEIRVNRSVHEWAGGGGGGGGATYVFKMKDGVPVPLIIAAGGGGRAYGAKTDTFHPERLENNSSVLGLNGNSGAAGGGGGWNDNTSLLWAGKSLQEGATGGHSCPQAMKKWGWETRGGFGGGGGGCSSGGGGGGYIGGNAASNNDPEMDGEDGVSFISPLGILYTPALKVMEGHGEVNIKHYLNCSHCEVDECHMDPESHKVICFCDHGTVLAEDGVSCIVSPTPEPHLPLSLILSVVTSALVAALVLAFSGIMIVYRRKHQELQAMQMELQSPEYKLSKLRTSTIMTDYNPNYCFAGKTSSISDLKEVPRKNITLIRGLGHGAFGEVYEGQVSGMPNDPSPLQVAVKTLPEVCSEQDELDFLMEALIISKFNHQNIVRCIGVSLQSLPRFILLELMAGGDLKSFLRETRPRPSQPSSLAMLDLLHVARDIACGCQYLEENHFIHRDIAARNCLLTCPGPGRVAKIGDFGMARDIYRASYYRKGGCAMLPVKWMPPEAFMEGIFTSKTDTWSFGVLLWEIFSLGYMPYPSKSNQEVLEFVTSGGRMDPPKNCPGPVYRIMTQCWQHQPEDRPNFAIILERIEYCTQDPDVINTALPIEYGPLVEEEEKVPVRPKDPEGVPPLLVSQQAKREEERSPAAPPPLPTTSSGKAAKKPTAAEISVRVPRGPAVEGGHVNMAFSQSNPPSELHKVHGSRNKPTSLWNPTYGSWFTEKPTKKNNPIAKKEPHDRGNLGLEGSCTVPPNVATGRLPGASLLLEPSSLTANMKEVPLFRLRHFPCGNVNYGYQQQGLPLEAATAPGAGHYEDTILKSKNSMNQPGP

[14] = molecular target: Serine/threonine-protein kinase Nek10 (Homo sapiens) (UniProt Q6ZWH5); assay: Binding affinity to wild-type human partial length NEK10 (L488 to R809 residues) expressed in mammalian expression system assessed as residual binding level at 1 uM by Kinomescan method relative to control
[15] = molecular target: Phosphatidylinositol 4-phosphate 3-kinase C2 domain-containing subunit beta (Homo sapiens) (UniProt O00750); assay: Binding affinity to wild-type human partial length PIK3C2B (M1 to L1634 residues) expressed in mammalian expression system assessed as residual binding level at 1 uM by Kinomescan method relative to control
[16] = molecular target: Interleukin-1 receptor-associated kinase 3 (Homo sapiens) (UniProt Q9Y616); assay: Binding affinity to wild-type human partial length IRAK3 (V147 to E596 residues) expressed in bacterial expression system assessed as residual binding level at 1 uM by Kinomescan method relative to control
Sequence of Interleukin-1 receptor-associated kinase 3 (Homo sapiens) (Q9Y616 whole entry, the tested form may be a part): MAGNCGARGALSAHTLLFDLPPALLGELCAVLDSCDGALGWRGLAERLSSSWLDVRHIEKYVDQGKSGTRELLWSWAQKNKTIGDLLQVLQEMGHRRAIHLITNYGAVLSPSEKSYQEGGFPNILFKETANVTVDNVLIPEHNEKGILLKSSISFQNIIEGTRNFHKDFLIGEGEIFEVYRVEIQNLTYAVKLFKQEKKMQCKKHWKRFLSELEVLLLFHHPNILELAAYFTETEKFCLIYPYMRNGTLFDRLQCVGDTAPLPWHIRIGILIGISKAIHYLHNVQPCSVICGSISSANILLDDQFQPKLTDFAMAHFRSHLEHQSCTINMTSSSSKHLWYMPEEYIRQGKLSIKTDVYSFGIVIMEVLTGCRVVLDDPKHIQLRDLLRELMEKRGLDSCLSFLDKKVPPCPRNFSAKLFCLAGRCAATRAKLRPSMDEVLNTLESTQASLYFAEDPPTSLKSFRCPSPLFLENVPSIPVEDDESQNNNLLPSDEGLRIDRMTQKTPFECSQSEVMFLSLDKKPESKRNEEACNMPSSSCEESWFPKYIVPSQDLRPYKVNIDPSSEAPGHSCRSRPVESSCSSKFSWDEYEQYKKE

[17] = molecular target: Platelet-derived growth factor receptor alpha (Homo sapiens, UniProt P16234)
[18] = molecular target: Casein kinase I isoform gamma-2 (Homo sapiens) (UniProt P78368); assay: Binding affinity to wild-type human full length CSNK1G2 (M1 to K415 residues) expressed in bacterial expression system assessed as residual binding level at 1 uM by Kinomescan method relative to control
Sequence of Casein kinase I isoform gamma-2 (Homo sapiens) (P78368 whole entry, looked up, the tested form may be a part, canonical isoform): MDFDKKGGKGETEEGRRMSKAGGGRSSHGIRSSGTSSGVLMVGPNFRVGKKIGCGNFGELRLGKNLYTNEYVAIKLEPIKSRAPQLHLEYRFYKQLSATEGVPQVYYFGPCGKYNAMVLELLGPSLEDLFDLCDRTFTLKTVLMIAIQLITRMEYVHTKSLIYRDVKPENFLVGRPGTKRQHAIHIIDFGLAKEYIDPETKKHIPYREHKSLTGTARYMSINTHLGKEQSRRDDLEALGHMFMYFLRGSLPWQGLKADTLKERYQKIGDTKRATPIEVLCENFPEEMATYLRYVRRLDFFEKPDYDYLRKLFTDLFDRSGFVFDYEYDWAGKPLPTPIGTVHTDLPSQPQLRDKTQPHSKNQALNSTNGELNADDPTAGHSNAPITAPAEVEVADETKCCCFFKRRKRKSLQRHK
How it was run: (§5)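 Single-concentration (1 μM) competition-binding screen run by KINOMEscan against a panel of 468 purified kinases and mutants. The read-out is the relative binding activity of the test compound to each kinase.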

[19] = molecular target: Serine/threonine-protein kinase WNK4 (Homo sapiens) (UniProt Q96J92); assay: Binding affinity to wild-type human partial length WNK4 (A31 to D461 residues) expressed in mammalian expression system assessed as residual binding level at 1 uM by Kinomescan method relative to control
[20] = molecular target: Serine/threonine-protein kinase B-raf (Homo sapiens) (UniProt P15056); assay: Binding affinity to wild-type human partial length BRAF (S429 to E741 residues) expressed in mammalian expression system assessed as residual binding level at 1 uM by Kinomescan method relative to control; how it was run: as §4
[21] = molecular target: Calcium-dependent protein kinase 1 (Plasmodium falciparum) (UniProt P62344); assay: Binding affinity to wild-type Plasmodium falciparum 3D7 full length CDPK1 (M1 to S524 residues) expressed in mammalian expression system assessed as residual binding level at 1 uM by Kinomescan method relative to control; how it was run: as §2
[22] = molecular target: Tyrosine-protein kinase ABL1 (Homo sapiens, UniProt P00519); assay: Binding affinity to wild-type human non-phosphorylated ABL1 (S229 to K512 residues) expressed in mammalian expression system assessed as residual binding level at 1 uM by Kinomescan method relative to control; how it was run: as §4
[23] = molecular target: Mitogen-activated protein kinase kinase kinase 13 (Homo sapiens) (UniProt O43283); assay: Binding affinity to wild-type human full length LZK (M1 to W966 residues) expressed in mammalian expression system assessed as residual binding level at 1 uM by Kinomescan method relative to control; how it was run: as §5

SMILES: Cc1ccc(NC(=O)c2ccc(CN(CCN(C)C)C(=O)c3cccnc3)cc2)cc1Nc1nccc(-c2cccnc2)n1
- Activity [1]: 95%
- MRT last [2]: 53.5 min
- Activity [3]: 94%
- Activity [4]: 87%
- Activity [5]: 92%
- Activity [6]: 72%
- Activity [7]: 71%
- Activity [8]: 100%
- Activity [9]: 92%
- Activity [10]: 95%
- Activity [11]: 92%
- Activity [12]: 100%
- Activity [13]: 100%
- Activity [14]: 100%
- Activity [15]: 97%
- Activity [16]: 100%
- GI50 [17]: 34 nM
- Activity [18]: 99%
- Activity [19]: 100%
- Activity [20]: 88%
- Activity [21]: 82%
- Activity [22]: 4.9%
- Activity [23]: 100%
